Data on 1 molecule can be found in ChEMBL document CHEMBL4017549, “Structural Basis of Inhibition of ERα-Coactivator Interaction by High-Affinity N-Terminus Isoaspartic Acid Tethered Helical Peptides” (J Med Chem, 2017).

For orientation: Kd means the concentration at which binding is half-saturated.

The nature of data set [1]: Drug uptake in human U2OS cells assessed per million cells at 5 uM after 3 hrs by FACS analysis. It counts as ADME, cell-based. Summed up: (§1)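 Adherent cells seeded overnight, then exposed to 5 μM FITC-labelled peptide or DMSO in FBS-free medium, 3 h, 37 °C. After PBS washes (three), about 10000 cells per sample analysed by flow cytometry; mean cellular fluorescence intensity calculated. More than two independent experiments, SEM.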
For orientation: In flow cytometry, cells or beads pass a laser one at a time.

For another data set, the target named is T1, Vitamin D3 receptor (Homo sapiens, UniProt P11473).
T1 sequence (P11473 whole entry): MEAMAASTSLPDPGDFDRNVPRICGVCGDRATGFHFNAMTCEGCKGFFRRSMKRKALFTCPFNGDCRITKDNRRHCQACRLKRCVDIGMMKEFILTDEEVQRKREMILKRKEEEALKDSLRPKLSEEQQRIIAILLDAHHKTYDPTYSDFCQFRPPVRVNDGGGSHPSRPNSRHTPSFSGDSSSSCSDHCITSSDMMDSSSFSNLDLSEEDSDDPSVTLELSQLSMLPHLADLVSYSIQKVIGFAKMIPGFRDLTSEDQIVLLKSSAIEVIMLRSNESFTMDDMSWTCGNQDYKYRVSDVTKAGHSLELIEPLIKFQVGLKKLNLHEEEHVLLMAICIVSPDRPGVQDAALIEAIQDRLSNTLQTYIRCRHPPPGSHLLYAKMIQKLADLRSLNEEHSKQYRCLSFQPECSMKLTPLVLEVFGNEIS
As to the kind of experiment: Binding affinity to recombinant human GST-tagged VDR LBD (156 to 453 residues) expressed in Echerichia coli BL21 star (DE3) after 40 mins in presence of vitamin D3 by fluorescence polarization assay. An outline of the steps:
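GST-VDR LBD titrated into 10 nM final FITC-labelled peptide in 20 mM Tris-HCl pH 8.0, 150 mM NaCl, 5% glycerol, 1 mM TCEP containing 10 μM vitamin D3. 40 min dark incubation, polarization at 298 K (ex 480/em 535 nm). KD by nonlinear regression.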
Background: Polarisation of emitted light reports the rotation of a fluorescent probe.

Data set [2] has as its target T2, Estrogen receptor (Homo sapiens) (UniProt P03372).
T2 sequence (whole entry): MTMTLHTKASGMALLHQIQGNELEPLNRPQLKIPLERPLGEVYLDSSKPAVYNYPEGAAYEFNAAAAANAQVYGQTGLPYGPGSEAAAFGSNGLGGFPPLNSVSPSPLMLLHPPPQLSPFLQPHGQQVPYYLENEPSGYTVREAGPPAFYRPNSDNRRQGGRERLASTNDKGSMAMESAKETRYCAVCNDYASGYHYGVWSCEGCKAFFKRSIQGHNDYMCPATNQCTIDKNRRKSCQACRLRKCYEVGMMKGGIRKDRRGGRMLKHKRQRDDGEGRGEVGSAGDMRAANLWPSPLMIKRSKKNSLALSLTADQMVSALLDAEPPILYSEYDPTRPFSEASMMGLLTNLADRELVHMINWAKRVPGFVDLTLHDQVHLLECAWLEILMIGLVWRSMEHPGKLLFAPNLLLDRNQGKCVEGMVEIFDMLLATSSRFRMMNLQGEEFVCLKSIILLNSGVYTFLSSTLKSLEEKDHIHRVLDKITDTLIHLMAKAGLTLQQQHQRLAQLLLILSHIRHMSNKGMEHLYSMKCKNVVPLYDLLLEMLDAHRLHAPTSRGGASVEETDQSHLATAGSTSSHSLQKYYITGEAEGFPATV
As to the kind of experiment: Binding affinity to recombinant human GFP-fused ERalpha LBD (301 to 553 residues) expressed in Escherichia coli BL21(DE3) in presence of 17beta-estradiol by ITC. An outline of the steps:
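ITC at 25 °C. 2 μL injections of 50 μM peptide into 5 μM ERα LBD in 50 mM Tris pH 8.0, 150 mM NaCl, 1 mM TCEP, 0.1 mM 17β-estradiol. Binding isotherm fitted for affinity.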
On the technique in general: ITC needs no label: the signal is the heat of the interaction.

In data set [3] the target is T2, Estrogen receptor (Homo sapiens). Put plainly: Binding affinity to recombinant human GFP-fused ERalpha LBD (301 to 553 residues) expressed in Escherichia coli BL21(DE3) in presence of ERalpha inhibitor 4-hydroxytamoxifen by ITC. An outline of the steps: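 ITC at 25 °C. 50 μM peptide injected in 2 μL steps into 5 μM ERα LBD in 50 mM Tris pH 8.0, 150 mM NaCl, 1 mM TCEP containing 0.1 mM 4-hydroxytamoxifen instead of estradiol. Isotherm fitted.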

The species named for a further data set is Homo sapiens. As to the kind of experiment: Selectivity ratio of Kd for recombinant human ERbeta LBD (259 to 498 residues) to Kd for recombinant human ERalpha LBD (301 to 553 residues). Summed up:
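Ratio of KD values, each from fluorescence polarization of 10 nM FITC-peptide titrated with the respective LBD after 40 min in the dark at 298 K, with the matching ligand in buffer (10 μM 17β-estradiol, progesterone or vitamin D3).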

Data set [4] in a line: Drug uptake in human MCF7 cells assessed per million cells at 5 uM after 3 hrs by FACS analysis. It is filed as ADME, cell-based. As to conditions: mcf7, 3 h. An outline of the steps: as §1
Data set [5] can be described thus: Drug uptake in human MCF7 cells at 5 uM after 3 hrs in presence of 10 nM E2 by DAPI-staining based confocal laser scanning microscopic analysis. As to conditions: mcf7, 3 h.
In a further data set the target is T3, Estrogen receptor (Homo sapiens, UniProt P03372).
T3 sequence (P03372 whole entry): T2 sequence (whole entry)
Put plainly: Binding affinity to recombinant human GFP-fused ERalpha LBD (301 to 553 residues) expressed in Escherichia coli BL21(DE3) after 40 mins in presence of 17beta-estradiol by fluorescence polarization assay.

Data set [6] in a line: Drug uptake in human MCF7 cell nucleus at 5 uM after 3 hrs in presence of 10 nM E2 by DAPI-staining based confocal laser scanning microscopic analysis.

Activity calls are given as the source filed them. No cut-off for these calls is given here.

On to `CC[C@H](C)[C@@H]1NC(=O)C[C@H](NC(=O)[C@H](CCCNC(=N)N)NC(=O)CCNC(=S)Nc2ccc3c(c2)C(=O)OC32c3ccc(O)cc3Oc3cc(O)ccc32)C(=O)NCC(C(=O)N[C@@H](CCCNC(=N)N)C(=O)NC(CC(C)(C)C)C(=O)NC(CC(C)(C)C)C(=O)N[C@@H](CCC(N)=O)C(N)=O)NC(=O)C(CC(C)(C)C)NC1=O` (some centres undefined), for which the Drug uptake entry in data set [1], in [4], in data set [5] and in data set [6] was “Active” throughout. For the same molecule, the values for the Kd on Vitamin D3 receptor and at Estrogen receptor were above 2000 nM and 67 nM, respectively. Besides, the outcome in data set [2] was Active. The result in [3] was inactive. The Selectivity ratio in the data set filed under Homo sapiens came to 4.4.
